High-throughput results deposited in PubChem BioAssay by several laboratories.
SENP1 inh – inhibitors of human SENP1 SUMO protease catalytic domain | Q9P0U3 | recombinant SENP1 catalytic domain, CyPet-SUMO1-YPet FRET cleavage | inhibition, % at 10 µM | actives 0.21% (n = 360,000) | AID 624204;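 active = inhibition at least 30% at 10 µM, raw YFP signal under a set limit, fluorescence ratio 0.5 to 1.5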;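 note: 0% = enzyme with DMSO and 100% = no enzyme wells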
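Assay system – human recombinant His6-tagged SENP1 catalytic domain enzyme · Input – SENP1 enzyme, 20 pM final · Buffer or medium – Tris pH 8 buffer plus EDTA, NaCl, BME, BSA, NP40, catalase · Schedule – 50 min reaction at room temperature · Technique – FRET read of cyan and yellow fluorescence · Control set – no-enzyme wells low, DMSO-plus-enzyme wells high control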
SENP6 inh – inhibitors of human SENP6 protease; actives 1.8% (n = 330,000); Recombinant SENP6 catalytic domain, aminoluciferin luminescence; Q9GZR1; inhibition, % at 10 µM;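 active = inhibition above about 50% at the single tested dose, limit read from the data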;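 note: plate controls were DMSO wells with enzyme for no effect and DMSO wells lacking enzyme for full effect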
Target sequence (Q9GZR1 628-1112 limits assumed): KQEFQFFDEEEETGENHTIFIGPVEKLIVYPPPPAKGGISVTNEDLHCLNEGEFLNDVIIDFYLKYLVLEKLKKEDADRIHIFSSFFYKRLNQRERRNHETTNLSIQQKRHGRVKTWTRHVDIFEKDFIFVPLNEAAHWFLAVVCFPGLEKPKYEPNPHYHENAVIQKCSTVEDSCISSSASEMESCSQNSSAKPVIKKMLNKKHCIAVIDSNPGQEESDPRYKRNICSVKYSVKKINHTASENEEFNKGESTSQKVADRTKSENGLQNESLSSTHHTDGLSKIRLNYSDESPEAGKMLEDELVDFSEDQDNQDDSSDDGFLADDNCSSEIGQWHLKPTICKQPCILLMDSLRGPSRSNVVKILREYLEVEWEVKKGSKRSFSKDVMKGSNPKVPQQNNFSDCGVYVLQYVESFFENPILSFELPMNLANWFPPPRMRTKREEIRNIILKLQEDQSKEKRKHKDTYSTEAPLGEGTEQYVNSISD
HSP90 inh – blocks HSP90-mediated luciferase refolding in reticulocyte lysate; AID 1789; actives 0.91% (n = 290,000); inhibition, % at 5.6 µM; Rabbit reticulocyte lysate, luciferase refolding luminescence, 3 h;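 active = inhibition above the screen-wide mean plus 3 SD, computed separately per campaign, cut at about 16% in these data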;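 note: 0% = DMSO wells and 100% = 60 µM geldanamycin wells; inhibitors lower the luminescence because luciferase stays unfolded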
SENP8 block-1 – inhibitors of human SENP8 protease. actives 0.64% (n = 360,000). AID 602440. recombinant SENP8, Nedd8 substrate fluorescence. inhibition, % at 20 µM; in the data active = inhibition mostly above about 40%, no sharp cut-off; inactive = mostly below about 27%
SENP8 block-2 – SENP8 protease inhibition; purified SENP8, Z-RLRGG-aminoluciferin cleavage, luminescence; inhibition, % at 10 µM; actives 1.2% (n = 330,000); in the data active = inhibition above about 50%
SENP7 block – inhibitors of human SENP7 protease; actives 1.5% (n = 330,000); recombinant SENP7, Z-RLRGG-aminoluciferin luminescence, 40 min; inhibition, % at 5 µM; Q9BQF6; AID 434973;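 active = inhibition above about 50% at the single test dose, limit read from the data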;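 note: plate controls were DMSO with enzyme for no effect and no enzyme buffer wells for full effect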
HSP90 inh confirm – HSP90 inhibition, confirmation assay; shares compounds with HSP90 inh; rabbit reticulocyte lysate, luciferase refolding luminescence, 3 h; inhibition, % at 5.9 µM; actives 64% (n = 2,300); AID 1846; in the data active = inhibition above about 18%;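 note: 0% = vehicle wells and 100% = reference inhibitor wells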
luciferase ctr – counter-screen for HSP90 inhibitors: inhibitors of firefly luciferase; shares compounds with HSP90 inh; purified native firefly luciferase, luminescence; inhibition, % at 5.9 µM; actives 48% (n = 2,300);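 active = inhibition above the mean inhibition of all tested sample wells plus 3 SD, cut at about 10% in these data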;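 note: 0% = DMSO with luciferase and 100% = wells lacking luciferase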
SENP8 conf – confirmation of human SENP8 protease inhibitors; AID 488912; Recombinant SENP8, Z-RLRGG-aminoluciferin luminescence, 60 min; actives 40% (n = 6,200); shares compounds with SENP7 block; inhibition, % at 12.5 µM;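 active = mean inhibition across replicates above about 50%, limit read from the data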
SENP6 conf – confirmation of human SENP6 protease inhibitors | shares compounds with SENP7 block | actives 58% (n = 6,200) | inhibition, % at 12.5 µM | recombinant SENP6, Z-RLRGG-aminoluciferin luminescence | AID 488915
SENP7 confirm – confirmation of human SENP7 protease inhibitors; shares compounds with SENP7 block; recombinant SENP7, Z-RLRGG-aminoluciferin luminescence, 40 min; inhibition, % at 12.5 µM; actives 69% (n = 6,200)
Casp3 select – selectivity test for SENP inhibitors: human caspase-3 inhibition. actives 60% (n = 6,200). shares compounds with SENP7 block. inhibition, % at 12.5 µM. purified caspase-3, Z-DEVD-aminoluciferin luminescence, 60 min;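 active = mean inhibition above about 50%, limit read from the data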;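 note: plate controls were enzyme with DMSO for no effect and wells without caspase-3 for full effect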
Luc interf – counter-screen for SENP inhibitors: luminescence interference. shares compounds with SENP7 block. Pre-incubated SENP8/Z-RLRGG-aminoluciferin, luciferase luminescence interference. inhibition, % at 12.5 µM. actives 39% (n = 6,200). AID 488919;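 active = mean inhibition above about 50% when retested at one dose, limit read from the data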;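 note: plate controls were DMSO wells with completed reaction for no effect and substrate without enzyme for full effect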
Active calls of the source: *; · = no result shown. Rows were chosen to be rich in hits. Some 2.9% of all compounds tested hit in one or more screens of this group.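 Rule for the calls, unless noted: active = mean inhibition above about 50% in the one-dose retest (limit read from the data); inactive = the rest.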

SMILES | SENP1 inh | SENP6 inh | HSP90 inh | SENP8 block-1 | SENP8 block-2 | SENP7 block | HSP90 inh confirm | luciferase ctr | SENP8 conf | SENP6 conf | SENP7 confirm | Casp3 select | Luc interf
O=C(c1ccc([N+](=O)[O-])cc1)N1CCC(n2nnc3cc(F)ccc32)CC1 | -1 | -7 | 3 | 4 | -3 | 0 | · | · | · | · | · | · | ·
CCn1nnc2cc(C(=O)Nc3cc(OC)cc(OC)c3)ccc21 | -3 | -1 | · | 1 | 8 | -2 | · | · | · | · | · | · | ·
Cc1ccc(-c2nc(-c3nccc4ccccc34)oc2-c2ccccc2)cc1 | -136 | 69* | 23* | -309 | 48 | 81* | 41* | 46* | 48 | 50* | 84* | 84* | 72*
Clc1ccc2nc(-c3ccccc3)cn2c1 | 0 | 95* | 36* | -147 | 92* | 97* | 55* | 42* | 4 | 86* | 99* | 91* | 33
CSc1ccccc1NC(=O)c1ccccc1C | 2 | -16 | -4 | 2 | -6 | 8 | · | · | · | · | · | · | ·
O=c1c(Cc2ccc(F)cc2)c(O)ccn1CCCn1ccnc1 | 3 | 10 | 3 | 3 | -4 | -4 | · | · | · | · | · | · | ·
O=C(Nc1ccc(F)cc1F)c1ccc2c(c1)OCCO2 | 3 | 89* | 23* | 3 | 78* | 89* | 32* | 12* | 8 | 82* | 98* | 93* | 56*
CCCOc1ccc2cc(-c3ccccn3)c(=O)oc2c1 | -88 | 98* | 36* | -402 | 96* | 101* | 85* | 80* | 81* | 85* | 101* | 88* | 38
CSc1nc2ccc(NC(=O)c3ccccn3)cc2s1 | 0 | 78* | 41* | -44 | 90* | 93* | 62* | 57* | 52* | 86* | 98* | 93* | 17
Cc1c(/C=N/Nc2ccc(F)cc2)c(O)n(C)c(=O)c1C#N | -8 | 13 | -6 | -8 | 18 | 9 | · | · | · | · | · | · | ·
CCOc1ccc2nc(NC(=O)c3ccco3)sc2c1 | 0 | 97* | 39* | -238 | 92* | 97* | 51* | 45* | 93* | 98* | 102* | 96* | 83*
COc1cccc(CNc2nc3cc(-c4ccccc4)sc3c(=O)n2C)c1 | 1 | · | · | -125 | · | · | · | · | · | · | · | · | ·
CC1CCCC(NC(=S)Nc2cccc(S(=O)(=O)N(C)C)c2)C1C (stereo not given) | 1 | 0 | -1 | 9 | 4 | 8 | · | · | · | · | · | · | ·
Cc1ccc(C(=O)O/N=C(\N)c2ccccn2)cc1 | 4 | 99* | 78* | 9 | 98* | 101* | 86* | 94* | 99* | 99* | 102* | 98* | 88*
CN(c1cccc(NC(=O)CN(c2ccc(C34CC5CC(CC(C5)C3)C4)cc2)S(C)(=O)=O)c1)S(C)(=O)=O | 2 | -7 | 4 | 9 | 6 | 5 | · | · | · | · | · | · | ·
Cc1ccc(S(=O)(=O)N2CCCCC2)cc1NC(=O)COC(=O)Cc1cccc(C(F)(F)F)c1 | 0 | -13 | 0 | 4 | -9 | -2 | · | · | · | · | · | · | ·
CCn1ccc(C(=O)Nc2ccc3c(c2)CCC3)n1 | -1 | 43 | 19* | 10 | 25 | 59* | 30* | 15* | 44 | 45 | 81* | 65* | 57*
